Shown are actives, neighbours in structure and some others; about 1.8% of the full set was active somewhere.
M5 PAM: potentiates acetylcholine response at human M5 receptor; P08912; CHO-K1 hM5, Fluo-8 calcium, ACh EC20 PAM; 0% = ACh EC20, 100% = ACh EC100; activation, % at 3 µM; 360,000 tested, 0.3% active; AID 624038;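 active means activation above the run cutoff, the mean activation of all test compounds plus 3 SD, cut at about 18% in these data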
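Assay system – human M5 receptor in CHO-K1 cells · Read-out – % activation, ACh-normalized · Technique – Fluo-8 calcium fluorescence · Dosing – single-point, 3 µM nominal · Incubation – Fluo-8 loading 80 min at 37 °C plus 30 min room temperature · Repeats – singlicate, one well per test compound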
M4 antag: CHRM4 antagonism in calcium assay | P08173 | CHO-hM4 cells, ACh EC80, Fluo-8 calcium fluorescence | 360,000 tested, 0.73% active | AID 624125 | inhibition, % at 3 µM;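 active means inhibition above its plate's cutoff, the mean inhibition of sample wells plus 3 SD, cut at about 27% in these data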;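 further: 0% = acetylcholine EC80 with DMSO and 100% = DMSO without agonist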
Target sequence (P08173 whole entry, looked up): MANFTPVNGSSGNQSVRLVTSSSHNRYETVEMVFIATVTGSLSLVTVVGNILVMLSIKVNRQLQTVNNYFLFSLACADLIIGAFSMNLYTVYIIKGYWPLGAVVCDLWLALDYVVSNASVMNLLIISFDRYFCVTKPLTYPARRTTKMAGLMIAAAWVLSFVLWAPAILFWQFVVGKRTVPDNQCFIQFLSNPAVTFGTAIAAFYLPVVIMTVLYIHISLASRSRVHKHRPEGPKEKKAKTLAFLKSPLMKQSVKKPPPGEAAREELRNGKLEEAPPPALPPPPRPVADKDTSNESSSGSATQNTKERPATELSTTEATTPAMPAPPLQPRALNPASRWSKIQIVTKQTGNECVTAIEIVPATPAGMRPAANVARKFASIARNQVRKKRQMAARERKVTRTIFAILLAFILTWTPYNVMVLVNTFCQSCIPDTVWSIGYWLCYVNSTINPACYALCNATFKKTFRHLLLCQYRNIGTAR
M4 PAM: potentiates acetylcholine response at human M4 receptor. P08173. CHO-K1 hM4/Gqi5, Fluo-8 calcium fluorescence, ACh EC20; 0% = ACh EC20, 100% = maximal ACh. activation, % at 3 µM. 360,000 tested, 0.4% active. AID 624126;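 active means activation above its plate's cutoff, the mean activation of sample wells plus 3 SD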
CHRM5 agonist: CHRM5 agonism in calcium assay; 360,000 tested, 0.19% active; AID 624037; CHO-K1 hM5 cells, Fluo-8 calcium fluorescence; 0% DMSO wells, 100% maximal acetylcholine response; activation, % at 3 µM; P08912;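 active means activation above the run's mean over test compounds plus 3 SD, cut at about 23% in these data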;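 further: signal is peak over basal fluorescence ratio across the kinetic read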
CHRM5 antagonist: antagonists of human muscarinic M5 receptor (CHRM5); CHO-hM5 cells, Fluo-8 calcium fluorescence, ACh EC80; inhibition, % at 3 µM; 360,000 tested, 0.59% active; AID 624040;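 active means inhibition above a per-plate cutoff, the mean of that plate's test compounds plus 3 SD, cut at about 27% in these data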;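 further: 0% = acetylcholine EC80 with DMSO and 100% = DMSO without agonist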
CHRM4 agonist: CHRM4 agonism in calcium assay | CHO-K1 hM4/Gqi5, Fluo-8 calcium fluorescence; vehicle 0%, full acetylcholine response 100% | activation, % at 3 µM | 360,000 tested, 0.14% active | P08173;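 active means activation above the run mean over all test wells plus 3 SD, cut at about 32% in these data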;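 further: peak over basal fluorescence ratio per well then scaled between controls; 0% = DMSO wells and 100% = acetylcholine at EC100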
* marks the source's active call; other numbers are inactive results.

SMILES	M5 PAM	M4 antag	M4 PAM	CHRM5 agonist	CHRM5 antagonist	CHRM4 agonist
NC(=O)c1ccsc1NC(=O)COC(=O)/C=C/c1ccccc1[N+](=O)[O-]	-40.2	31.3*	-8.5	4.7	20.2	22.8
CCOC1=C2[C@@H](CN(S(=O)(=O)c3ccc(C)cc3)[C@H]2c2ccccc2F)[C@H]2C(=O)NC(=O)[C@H]2C1	-0.4	2.7	-5.8	-1.5	-1.4	-0.9
Nc1nc2ccccc2cc1C(=O)NCc1ccc(-c2ccccc2)cc1	-17.1	18.8	-3.9	9.7	31.5*	16.7
O=C(CCCc1ccccc1)c1ccc2c(c1)OCCO2	0.0	-0.5	31.0*	-2.8	-3.5	-1.9
CCCCc1c(-c2cccc(Br)c2)ncn1CCc1ccccc1OC	-19.1	15.1	-7.2	-2.4	2.5	2.4
O=C(NCc1ccccc1)c1ccc(C2SCC(=O)N2Cc2ccccc2)cc1 (stereo not given)	-23.3	33.6*	-19.1	-5.2	0.7	7.0
C#CC[N+](C)(C)CCCCCCCCCCCC	-19.1	52.9*	-14.6	-8.3	21.5	0.1
COC(=O)[C@@H](NCc1cccc(CN[C@H](C(=O)OC)c2ccccc2)c1)c1ccccc1	-3.1	-7.2	-3.7	2.1	-1.6	3.5
OC[C@@H]1CN(Cc2ccc(F)cc2)C[C@H](n2cnc3c(NCc4ccncc4)ncnc32)O1	-0.8	-15.0	4.0	0.5	1.5	3.6
CC1CC(C)(C)OC(C[N+]2(C)CCCCC2)O1 (stereo not given)	-32.6	36.5*	-46.1	-19.9	31.4*	-0.1
C/C(=N\NC(N)=O)c1ccccc1Cl	5.2	-3.2	4.6	1.9	-4.4	0.7
CCCSc1nc(C)c(CC(=O)O)c(=O)[nH]1	10.0	1.7	28.1*	1.1	-4.9	0.5
Cc1ccc(/C=N/NC(=O)C(C)Oc2cccc3ccccc23)o1 (stereo not given)	2.4	2.6	2.3	0.8	-9.3	4.6
NCCCC(=O)N1c2ccccc2Sc2ccccc21	-23.7	42.5*	-13.9	-4.3	67.2*	1.5
CN1CCN(CCC=C2c3ccccc3Sc3ccc(S(=O)(=O)N(C)C)cc32)CC1	-9.1	10.0	-13.2	1.7	7.3	8.2
O=C(CN1CCCCCC1)NN(Cc1ccccc1)c1ccccc1	-26.0	29.3*	-49.2	-18.8	12.3	0.2
Cc1ccccc1C(=O)Nc1ccc(-c2nc3ccc(C(=O)c4ccccc4)cc3[nH]2)cc1	-23.0	36.1*	-20.3	-3.5	24.2	11.0
CCCC(=O)Nc1ccc2c(c1)C(=O)N(C)C[C@@H](OC)[C@H](C)CN(Cc1ccc(-c3ccccn3)cc1)[C@@H](C)CO2	4.2	3.5	-2.7	-2.3	-3.6	2.3
CCN1CCN(C(=O)c2ccc(Cl)c(S(=O)(=O)N(C)c3ccccc3)c2)CC1	5.2	-1.4	20.0*	0.3	-1.9	2.8
CC(=O)c1c(C)[nH]c(C(=O)OCCCCN2C(=O)c3ccccc3C2=O)c1C	-24.2	10.3	-15.2	9.4	30.9*	22.5
O=S(=O)(NC1CCCC1)c1ccc(S(=O)(=O)NC2CCCC2)cc1	-8.0	10.7	-0.4	28.2*	2.0	9.2
CC1Oc2ccccc2N(CC(=O)N2CCCCC2)C1=O (stereo not given)	-2.2	-24.2	17.2*	-3.0	3.9	2.3
COCCCN(C(=S)NC(=O)c1ccc(C(C)(C)C)cc1)c1c(N)n(Cc2ccccc2)c(=O)[nH]c1=O	-1.0	-2.2	27.0*	-1.5	6.3	2.5
CC(OC(=O)CCN1C(=O)C2CC=CCC2C1=O)C(=O)Nc1ccc(F)cc1 (stereo not given)	3.6	-12.5	10.9	0.7	2.7	2.9
O=C(c1cccc(OC2CCN(Cc3cc(F)cc(F)c3)CC2)c1)N1CCCC1	5.3	-13.0	6.1	-7.8	-11.1	4.3
COc1ccc(NS(=O)(=O)c2ccc3c(c2)NC(=O)CO3)c(OC)c1	9.8	2.3	-2.8	3.0	5.9	2.0
N#C/C(=C/c1ccc(N2CCOCC2)o1)C(=O)Nc1ccccc1	-20.8	13.2	-16.4	42.6*	27.3*	53.7*
CCNS(=O)(=O)c1ccc(CCC(=O)Nc2cc(Cl)ccc2Oc2ccccc2)cc1	-23.9	27.6*	-11.7	-0.4	17.2	24.0
O=c1c2ccccc2n2c(-c3cccc(Cl)c3)nnc2n1Cc1ccccc1	-3.1	-6.2	7.8	0.9	-2.3	3.0
